# Experimental data from ChEMBL document CHEMBL4196091 (Eur J Med Chem, 2018).
# Calls of active or inactive are those of the source. The calls are words filed in the database; no cut-off is given here.
# What was measured:
# A549 [1] = assay: Antiproliferative activity against human A549 cells after 2 days by MTT assay; format: functional, cell-based; conditions: A549, 48 h
# A549 [2] = assay: Cell cycle arrest in human A549 cells assessed as accumulation at sub-G0 phase at 50 nM after 24 hrs by propidium iodide staining based flow cytometry (reference value: 2 +/- 1%); format: functional
# Method in brief: (§1)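 A549 cells maintained in DMEM (1 g/L glucose, 2 mM glutamine, penicillin/streptomycin/amphotericin B, 10% FBS) and treated for 24 h. Cells were then fixed, RNase-treated and stained with propidium iodide. DNA content was measured by flow cytometry to give cell-cycle phase distribution, including a sub-G1 peak. Data are means (±SD) of two experiments.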
# A549 [3] = assay: Cell cycle arrest in human A549 cells assessed as accumulation at G0/G1 phase at 50 nM after 24 hrs by propidium iodide staining based flow cytometry (reference value: 73 +/- 3%); format: functional; method in brief: as §1
# A549 [4] = assay: Cell cycle arrest in human A549 cells assessed as accumulation at S phase at 50 nM after 24 hrs by propidium iodide staining based flow cytometry (reference value: 15 +/- 6%); format: functional; method in brief: as §1
# A549 [5] = assay: Cell cycle arrest in human A549 cells assessed as accumulation at G2/M phase at 50 nM after 24 hrs by propidium iodide staining based flow cytometry (reference value: 11 +/- 4%); format: functional; method in brief: as §1
# HT-29 [6] = assay: Downregulation of c-Myc gene expression in human HT-29 cells assessed as c-Myc mRNA level at 40 nM after 48 hrs by RT-PCR method (reference value: 100%); format: functional
# Method in brief: (§2)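 HT-29 cells were taken at 70–80% confluence and seeded at 1.5 x 10^5 per well. After 24 h they were exposed to compound for 48 h. Total RNA was isolated and TaqMan RT-qPCR run for VEGF-A, c-MYC and hTERT, normalized to β-actin. Expression is given as percent of DMSO control, with at least three measurements and one-sample t-tests.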
# HT-29 [7] = assay: Downregulation of c-Myc gene expression in human HT-29 cells assessed as c-Myc mRNA level at 10 nM after 48 hrs by RT-PCR method (reference value: 100%); format: functional; method in brief: as §2
# HT-29 [8] = assay: Downregulation of hTERT gene expression in human HT-29 cells assessed as hTERT mRNA level at 40 nM after 48 hrs by RT-PCR method (reference value: 100%); format: functional; method in brief: as §2
# HT-29 [9] = assay: Downregulation of hTERT gene expression in human HT-29 cells assessed as hTERT mRNA level at 10 nM after 48 hrs by RT-PCR method (reference value: 100%); format: functional; method in brief: as §2
# HT-29 [10] = assay: Downregulation of VEGF gene expression in human HT-29 cells assessed as VEGF mRNA level at 40 nM after 48 hrs by RT-PCR method (reference value: 100%); format: functional; method in brief: as §2
# HT-29 [11] = assay: Downregulation of VEGF gene expression in human HT-29 cells assessed as VEGF mRNA level at 10 nM after 48 hrs by RT-PCR method (reference value: 100%); format: functional; method in brief: as §2
# HT-29 [12] = assay: Inhibition of VEGF protein secretion in human HT-29 cells assessed as VEGF protein level at 40 nM after 48 hrs by ELISA (reference value: 100%); format: functional; set-up: scale not given: the % may be the effect or the level left
# HT-29 [13] = assay: Inhibition of VEGF protein secretion in human HT-29 cells assessed as VEGF protein level at 10 nM after 48 hrs by ELISA (reference value: 100%); format: functional; set-up: scale not given: the % may be the effect or the level left
# HT-29 [14] = assay: Antiproliferative activity against human HT-29 cells after 2 days by MTT assay; format: functional, cell-based; conditions: HT-29, 48 h
# MCF7 = assay: Antiproliferative activity against human MCF7 cells after 2 days by MTT assay; format: functional, cell-based; conditions: MCF7, 48 h
# HEK293 = assay: Antiproliferative activity against HEK293 cells after 2 days by MTT assay; format: ADME, cell-based; conditions: Homo sapiens, HEK293, 48 h
# HT-29 [15] = assay: Downregulation of c-Myc gene expression in human HT-29 cells assessed as c-Myc mRNA level at 30 nM after 48 hrs by RT-PCR method (reference value: 100%); format: functional; method in brief: as §2
# HT-29 [16] = assay: Downregulation of hTERT gene expression in human HT-29 cells assessed as hTERT mRNA level at 30 nM after 48 hrs by RT-PCR method (reference value: 100%); format: functional; method in brief: as §2
# HT-29 [17] = assay: Downregulation of VEGF gene expression in human HT-29 cells assessed as VEGF mRNA level at 30 nM after 48 hrs by RT-PCR method (reference value: 100%); format: functional; method in brief: as §2
# HT-29 [18] = assay: Inhibition of VEGF protein secretion in human HT-29 cells assessed as VEGF protein level at 30 nM after 48 hrs by ELISA (reference value: 100%); format: functional; set-up: scale not given: the % may be the effect or the level left
# A549 [19] = assay: Cell cycle arrest in human A549 cells assessed as accumulation at G2/M phase at 3 nM after 24 hrs by propidium iodide staining based flow cytometry; format: functional; method in brief: as §1
# A549 [20] = assay: Cell cycle arrest in human A549 cells assessed as accumulation at sub-G0 phase at 20 nM after 24 hrs by propidium iodide staining based flow cytometry (reference value: 2 +/- 1%); format: functional; method in brief: as §1
# A549 [21] = assay: Cell cycle arrest in human A549 cells assessed as accumulation at G0/G1 phase at 20 nM after 24 hrs by propidium iodide staining based flow cytometry (reference value: 73 +/- 3%); format: functional; method in brief: as §1
# A549 [22] = assay: Cell cycle arrest in human A549 cells assessed as accumulation at S phase at 20 nM after 24 hrs by propidium iodide staining based flow cytometry (reference value: 15 +/- 6%); format: functional; method in brief: as §1
# A549 [23] = assay: Cell cycle arrest in human A549 cells assessed as accumulation at G2/M phase at 20 nM after 24 hrs by propidium iodide staining based flow cytometry (reference value: 11 +/- 4%); format: functional; method in brief: as §1
# HT-29 [24] = assay: Downregulation of c-Myc gene expression in human HT-29 cells assessed as c-Myc mRNA level at 5 nM after 48 hrs by RT-PCR method (reference value: 100%); format: functional; method in brief: as §2
# HT-29 [25] = assay: Downregulation of hTERT gene expression in human HT-29 cells assessed as hTERT mRNA level at 5 nM after 48 hrs by RT-PCR method (reference value: 100%); format: functional; method in brief: as §2
# HT-29 [26] = assay: Downregulation of VEGF gene expression in human HT-29 cells assessed as VEGF mRNA level at 5 nM after 48 hrs by RT-PCR method (reference value: 100%); format: functional; method in brief: as §2
# HT-29 [27] = assay: Inhibition of VEGF protein secretion in human HT-29 cells assessed as VEGF protein level at 5 nM after 48 hrs by ELISA (reference value: 100%); format: functional; set-up: scale not given: the % may be the effect or the level left
# HT-29 [28] = assay: Downregulation of c-Myc gene expression in human HT-29 cells assessed as c-Myc mRNA level at 9 nM after 48 hrs by RT-PCR method (reference value: 100%); format: functional; method in brief: as §2
# HT-29 [29] = assay: Downregulation of hTERT gene expression in human HT-29 cells assessed as hTERT mRNA level at 9 nM after 48 hrs by RT-PCR method (reference value: 100%); format: functional; method in brief: as §2
# HT-29 [30] = assay: Downregulation of VEGF gene expression in human HT-29 cells assessed as VEGF mRNA level at 9 nM after 48 hrs by RT-PCR method (reference value: 100%); format: functional; method in brief: as §2
# HT-29 [31] = assay: Inhibition of VEGF protein secretion in human HT-29 cells assessed as VEGF protein level at 9 nM after 48 hrs by ELISA (reference value: 100%); format: functional; set-up: scale not given: the % may be the effect or the level left
# HT-29 [32] = assay: Downregulation of c-Myc gene expression in human HT-29 cells assessed as c-Myc mRNA level at 2 nM after 48 hrs by RT-PCR method (reference value: 100%); format: functional; method in brief: as §2
# HT-29 [33] = assay: Downregulation of hTERT gene expression in human HT-29 cells assessed as hTERT mRNA level at 2 nM after 48 hrs by RT-PCR method (reference value: 100%); format: functional; method in brief: as §2
# HT-29 [34] = assay: Downregulation of VEGF gene expression in human HT-29 cells assessed as VEGF mRNA level at 2 nM after 48 hrs by RT-PCR method (reference value: 100%); format: functional; method in brief: as §2
# HT-29 [35] = assay: Inhibition of VEGF protein secretion in human HT-29 cells assessed as VEGF protein level at 2 nM after 48 hrs by ELISA (reference value: 100%); format: functional; set-up: scale not given: the % may be the effect or the level left
# HT-29 [36] = assay: Downregulation of c-Myc gene expression in human HT-29 cells assessed as c-Myc mRNA level at 0.5 nM after 48 hrs by RT-PCR method (reference value: 100%); format: functional; method in brief: as §2
# HT-29 [37] = assay: Downregulation of hTERT gene expression in human HT-29 cells assessed as hTERT mRNA level at 0.5 nM after 48 hrs by RT-PCR method (reference value: 100%); format: functional; method in brief: as §2
# HT-29 [38] = assay: Downregulation of VEGF gene expression in human HT-29 cells assessed as VEGF mRNA level at 0.5 nM after 48 hrs by RT-PCR method (reference value: 100%); format: functional; method in brief: as §2
# HT-29 [39] = assay: Inhibition of VEGF protein secretion in human HT-29 cells assessed as VEGF protein level at 0.5 nM after 48 hrs by ELISA (reference value: 100%); format: functional; set-up: scale not given: the % may be the effect or the level left
SMILES,IC50 (A549 [1]) [nM],Activity (A549 [2]) [%],Activity (A549 [3]) [%],Activity (A549 [4]) [%],Activity (A549 [5]) [%],IC50 (HT-29 [14]) [nM],IC50 (MCF7) [nM],IC50 (HEK293) [nM],Activity (A549 [19]),Activity (A549 [20]) [%],Activity (A549 [21]) [%],Activity (A549 [22]) [%],Activity (A549 [23]) [%],other results
COc1cc2c(c(OC)c1OC)-c1ccc(OC)c(=O)cc1[C@@H](NC(C)=O)CC2 [COLCHICINE],12.2,3,27,11,59,,,,,,,,,Activity (HT-29 [6]): 32%; Activity (HT-29 [7]): >100%; Activity (HT-29 [8]): 50%; Activity (HT-29 [9]): >100%; Activity (HT-29 [10]): 41%; Activity (HT-29 [11]): >100%; Activity (HT-29 [12]): 61%; Activity (HT-29 [13]): 100%
COc1cc2c(c(OC)c1OC)-c1ccc(OC)c(=O)cc1[C@@H](NC(=O)c1ccc(C(C)(C)C)cc1)CC2,36,,,,,32.7,24,58,,,,,,Activity (HT-29 [15]): 82%; Activity (HT-29 [16]): >100%; Activity (HT-29 [17]): 73%; Activity (HT-29 [18]): 61%
COc1cc2c(c(OC)c1OC)-c1ccc(OC)c(=O)cc1[C@@H](NC(=O)c1ccccc1Br)CC2,13,,,,,5.8,7.6,8.5,Active,4,27,22,47,Activity (HT-29 [24]): 50%; Activity (HT-29 [25]): 88%; Activity (HT-29 [26]): 57%; Activity (HT-29 [27]): 80%
COc1cc2c(c(OC)c1OC)-c1ccc(OC)c(=O)cc1[C@@H](NC(=O)c1ccc(Br)cc1)CC2,4.2,,,,,11.4,8.9,7.8,Active,4,25,16,56,Activity (HT-29 [28]): 41%; Activity (HT-29 [29]): >100%; Activity (HT-29 [30]): 37%; Activity (HT-29 [31]): 62%
COc1cc2c(c(OC)c1OC)-c1ccc(OC)c(=O)cc1[C@@H](NC(=O)c1cccc(C)c1)CC2,8.7,16,29,10,45,2.23,5.6,3.1,,,,,,Activity (HT-29 [32]): 44%; Activity (HT-29 [33]): 74%; Activity (HT-29 [34]): 53%; Activity (HT-29 [35]): 76%
COc1cc2c(c(OC)c1OC)-c1ccc(OC)c(=O)cc1[C@@H](NC(=O)c1cccc(Br)c1)CC2,14,,,,,0.56,0.363,1.1,Active,4,29,16,51,Activity (HT-29 [36]): 34%; Activity (HT-29 [37]): 91%; Activity (HT-29 [38]): 61%; Activity (HT-29 [39]): 79%
